The text below walks through data of ChEMBL document CHEMBL2311380, “The first total synthesis and biological evaluation of marine natural products ma'edamines A and B” (Bioorg Med Chem Lett, 2013).

The subject of assay [1] is A549. Put plainly: Cytotoxicity against human lung adenocarcinoma cell line A549 assessed as inhibition of cell viability measured after 24 hrs by MTT assay. The format is functional, cell-based. Conditions: A549, 24 h. Put shortly: (§1)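 Exponentially growing cells exposed to compound, then allowed to proliferate for two to three population doubling times; surviving cells quantified by MTT reduction by mitochondrial dehydrogenase to formazan, dissolved in DMSO and read at 570 nm.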
A general note: Formazan colour is commonly taken as a measure of viable cells.

For another assay, the system named is THP-1. Put plainly: Cytotoxicity against human acute monocytic leukemia cell line THP1 assessed as inhibition of cell viability measured after 24 hrs by MTT assay. The assay is classed as functional, cell-based. To be noted: THP-1, 24 h. Put shortly:
as §1

Assay [2] concerns COLO 205. Put plainly: Cytotoxicity against human colon cancer line COLO205 assessed as cell death measured at 5 ug/mL after 24 hrs by MTT assay. The format is functional. Put shortly: (§2)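 Cells in exponential growth exposed to compound, then left to proliferate for two to three population doubling times so viable, proliferating cells are told apart from non-proliferating ones. Surviving cells estimated by MTT reduction to formazan by mitochondrial dehydrogenase; formazan dissolved in DMSO and read at 570 nm.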

Assay [3] relates to MCF7. Put plainly: Cytotoxicity against human breast cancer cell line MCF7 assessed as inhibition of cell viability […] by MTT assay. The assay is classed as functional, cell-based.
For assay [4], the system named is MCF7. Put plainly: Cytotoxicity against human colon cancer line MCF7 assessed as cell death measured at 2 ug/mL after 24 hrs by MTT assay. The format is functional. Put shortly:
as §2

Assay [5] has as its system COLO 205. Put plainly: Cytotoxicity against human colon cancer line COLO205 assessed as cell death measured at 10 ug/mL after 24 hrs by MTT assay. The format is functional. Put shortly:
as §2

Assay [6] deals with MCF7. Put plainly: Cytotoxicity against human colon cancer line MCF7 assessed as cell death measured at 1 ug/mL after 24 hrs by MTT assay. The format is functional. Put shortly: as §2
Assay [7] concerns A549. Put plainly: Cytotoxicity against human […] assessed as cell death measured at 5 ug/mL after 24 hrs by MTT assay. The assay is classed as functional. Put shortly:
as §2

The test system of assay [8] is COLO 205. Put plainly: Cytotoxicity against human colon cancer line COLO205 assessed as inhibition of cell viability measured after 24 hrs by MTT assay. The assay is classed as functional, cell-based. To be noted: COLO 205, 24 h. Put shortly: as §1
In assay [9] the test system is COLO 205. Put plainly: Cytotoxicity against human colon cancer line COLO205 assessed as cell death measured at 1 ug/mL after 24 hrs by MTT assay. The assay is classed as functional. Put shortly:
as §2

Assay [10] concerns MCF7. Put plainly: Cytotoxicity against human colon cancer line MCF7 assessed as cell death measured at 5 ug/mL after 24 hrs by MTT assay. The format is functional. Put shortly:
as §2

The test system of assay [11] is COLO 205. Put plainly: Cytotoxicity against human colon cancer line COLO205 assessed as cell death measured at 7 ug/mL after 24 hrs by MTT assay. The assay is classed as functional. Put shortly: as §2
The test system of assay [12] is COLO 205. Put plainly: Cytotoxicity against human colon cancer line COLO205 assessed as cell death measured at 2 ug/mL after 24 hrs by MTT assay. The format is functional. Put shortly:
as §2

The test system of assay [13] is MCF7. Put plainly: Cytotoxicity against human colon cancer line MCF7 assessed as cell death measured at 10 ug/mL after 24 hrs by MTT assay. The format is functional. Put shortly: as §2
The test system of assay [14] is A549. Put plainly: Cytotoxicity against human […] assessed as cell death measured at 1 ug/mL after 24 hrs by MTT assay. The format is functional. Put shortly:
as §2

Assay [15] concerns A549. Put plainly: Cytotoxicity against human […] assessed as cell death measured at 10 ug/mL after 24 hrs by MTT assay. The format is functional. Put shortly: as §2
Assay [16] deals with A549. Put plainly: Cytotoxicity against human […] assessed as cell death measured at 2 ug/mL after 24 hrs by MTT assay. The assay is classed as functional. Put shortly:
as §2

Assay [17] has as its system A549. Put plainly: Cytotoxicity against human […] assessed as cell death measured at 7 ug/mL after 24 hrs by MTT assay. The assay is classed as functional. Put shortly:
as §2

Assay [18] has as its system MCF7. Put plainly: Cytotoxicity against human colon cancer line MCF7 assessed as cell death measured at 7 ug/mL after 24 hrs by MTT assay. The format is functional. Put shortly:
as §2

In assay [19] the test system is MCF7. Put plainly: Induction of apoptosis in human MCF7 cells assessed as double-strand DNA break at IC50 concentration measured after 24 hrs by comet assay relative to control. The format is functional, cell-based. Put shortly: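 Treated cells embedded in low melting agarose on a microscope slide, lysed at alkaline pH, electrophoresed at high pH, then examined for comet tails as a sign of double-strand DNA breaks, with untreated cells as control.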

The test system of assay [20] is MCF7. Put plainly: Induction of apoptosis in human MCF7 cells assessed as DNA laddering at IC50 concentration measured after 24 hrs by DNA laddering assay relative to control. The assay is classed as functional, cell-based. Put shortly:
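DNA from treated and untreated cells run on a gel and examined for fragmentation (laddering).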

The test system of assay [21] is MCF7. Put plainly: Cytotoxicity against human breast cancer cell line MCF7 assessed as cell survival measured after 24 hrs by MTT assay relative to control. The format is functional. Put shortly: as §2
Another assay deals with HepG2. Put plainly: Cytotoxicity against human liver hepatocellular carcinoma cell line HepG2 assessed as inhibition of cell viability measured after 24 hrs by MTT assay. Conditions: HepG2, 24 h. The assay is classed as functional, cell-based. Put shortly: as §1
In another assay the test system is B16-F10. Put plainly: Cytotoxicity against mouse melanoma cell line B16F10 assessed as inhibition of cell viability measured after 24 hrs by MTT assay. The format is functional, cell-based. To be noted: B16-F10, 24 h. Put shortly: as §1

What is called IC50 is the concentration needed to halve the response being measured.

The source made the active and inactive calls. The rule behind the calls is not given here.

In the case of `COc1ccc(Cc2nc(-c3cc(Br)c(OCCCN(C)C)c(Br)c3)cnc2Cl)cc1Br`, the IC50 with A549 [1] came to 14.4 µM; in the assay with THP-1 it was 87.3 µM.
`COc1cc([C@@H]2c3cc4c(cc3[C@@H](O[C@@H]3O[C@@H]5CO[C@@H](C)O[C@H]5[C@H](O)[C@H]3O)[C@H]3COC(=O)[C@H]23)OCO4)cc(OC)c1O` [ETOPOSIDE]: the Activity in the assay on COLO 205 [2] was 78.7%; in the assay with MCF7 [4], 8.9%; in the assay on COLO 205 [5], 100%; in the assay with MCF7 [6], 4.3%; with A549 [7], 100%; with COLO 205 [9], 17.8%. In addition, the Activity in the assay on MCF7 [10] came to 23.9%; with COLO 205 [11], 100%; in the assay with COLO 205 [12], 39.2%; in the assay with MCF7 [13] it was 51%; with A549 [14], 47.9%; in the assay on A549 [15] it was 100%. In addition, the results for the Activity with A549 [16], in the assay on A549 [17] and in the assay on MCF7 [18] were 93.4%, 100% and 33.7%, respectively. The values for the 50% inhibitory concentration (IC50) in the assay with MCF7 [3] and in the assay on COLO 205 [8] were 16.3 µM and 5.3 µM, respectively.
For the compound `COc1ccc(Cc2nc(-c3cc(Br)c(O)c(Br)c3)cnc2Cl)cc1Br`, the IC50 in the assay on A549 [1] was 41.2 µM; with THP-1, 108 µM.
The like results for `COc1ccc(Cc2nc(-c3cc(Br)c(O)c(Br)c3)c[nH]c2=O)cc1Br` were, in that order, 52 µM and 125 µM.
Take `COc1ccc(Cc2nc(-c3cc(Br)c(OCCCN(C)C)c(Br)c3)c[nH]c2=O)cc1Br` [Ma'edamine A]: the outcome with MCF7 [19] and in the assay on MCF7 [20] was Active. Further, the IC50 is 12.2 µM with A549 [1]; 6.9 µM in the assay on MCF7 [3]; 7.9 µM in the assay with COLO 205 [8]; 29.6 µM in the assay on HepG2; 16.7 µM with B16-F10; 46.2 µM in the assay with THP-1. Moreover, the Survival in the assay with MCF7 [21] amounted to 47.7%.
Take `CNCCCOc1c(Br)cc(-c2cnc(Cl)c(Cc3ccc(OC)c(Br)c3)n2)cc1Br`: the IC50 with A549 [1] was 25.3 µM; in the assay with THP-1, 133 µM.
As for `CNCCCOc1c(Br)cc(-c2c[nH]c(=O)c(Cc3ccc(OC)c(Br)c3)n2)cc1Br` [Ma'edamine B], the outcome in the assay on MCF7 [19] and in the assay on MCF7 [20] was Active. For the same compound, the IC50 in the assay on A549 [1] is 15.4 µM; in the assay on MCF7 [3], 10.9 µM; in the assay on COLO 205 [8] it was 10.3 µM; in the assay on HepG2, 42.8 µM; in the assay on B16-F10, 53.3 µM; in the assay with THP-1, 90.7 µM. In addition, the Survival with MCF7 [21] was found to be 49.256%.
